Test results reported in ChEMBL document CHEMBL1139342, “Antibacterial 5'-O-(N-dipeptidyl)-sulfamoyladenosines” (2009).
Where a SMILES comes first, the peptide text is derived from it. The star is where a group is joined. AspNHSO2(5'-O-Ado) = Nc1ncnc2c1ncn2[C@@H]1O[C@H](COS(=O)(=O)NC(=O)[C@H](CC(=O)O)N*)[C@@H](O)[C@H]1O

Assays:
Format in all cases: functional
Staphylococcus aureus [1] = experiment: Antibacterial activity against Staphylococcus aureus ATCC 25923 at 30 nmol after 16 to 20 hrs
Method in brief: (§1)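 Agar overlay diffusion assay: soft Mueller–Hinton agar (0.75% agar) seeded with bacteria poured over Mueller–Hinton agar (1.5% agar). Once set, 5 µL drops of compound in milliQ water were applied (30 nmol per drop, or 1.2 nmol for the reference compound) and allowed to dry. Plates were incubated at 37 °C for 16–20 h. Inhibition zone area was read in mm², triplicate per compound–dose.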

Enterococcus faecalis [2] = experiment: Antibacterial activity against Enterococcus faecalis ATCC 29212 at 30 nmol after 16 to 20 hrs; method in brief: as §1
Escherichia coli [3] = experiment: Antibacterial activity against wild type Escherichia coli at 30 nmol after 16 to 20 hrs; method in brief: as §1
Escherichia coli [4] = experiment: Antibacterial activity against Escherichia coli delta ABN mutant lacking peptidase A, B, N at 30 nmol after 16 to 20 hrs
Method in brief: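 Agar diffusion test. A soft Mueller–Hinton agar lawn (0.75% agar) seeded with bacteria was poured over Mueller–Hinton agar (1.5% agar). Once the agar set, 5 µL drops of compound in milliQ water (30 nmol per drop) were applied and left to dry. Plates were incubated at 37 °C for 16–20 h. Inhibition zone area was recorded in mm² as mean ± SD of triplicates.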

Staphylococcus aureus [5] = experiment: Antibacterial activity against Staphylococcus aureus ATCC 25923 at 1.2 nmol after 16 to 20 hrs; method in brief: as §1
Enterococcus faecalis [6] = experiment: Antibacterial activity against Enterococcus faecalis ATCC 29212 at 1.2 nmol after 16 to 20 hrs; method in brief: as §1
Escherichia coli [7] = experiment: Antibacterial activity against wild type Escherichia coli at 1.2 nmol after 16 to 20 hrs; method in brief: as §1

CSCC[C@H](N)C(=O)N[C@@H](Cc1c[nH]c2ccccc12)C(=O)NS(=O)(=O)OC[C@H]1O[C@@H](n2cnc3c(N)ncnc32)[C@H](O)[C@@H]1O
inhibition zone (IZ) (Staphylococcus aureus [1]): 0 mm2 | inhibition zone (IZ) (Enterococcus faecalis [2]): 0 mm2 | inhibition zone (IZ) (Escherichia coli [3]): 0 mm2

C[C@H](N)C(=O)N[C@@H](Cc1c[nH]c2ccccc12)C(=O)NS(=O)(=O)OC[C@H]1O[C@@H](n2cnc3c(N)ncnc32)[C@H](O)[C@@H]1O
inhibition zone (IZ) (Staphylococcus aureus [1]): 0 mm2 | inhibition zone (IZ) (Enterococcus faecalis [2]): 0 mm2 | inhibition zone (IZ) (Escherichia coli [3]): 0 mm2

Nc1ncnc2c1ncn2[C@@H]1O[C@H](COS(=O)(=O)NC(=O)[C@H](Cc2c[nH]c3ccccc23)NC(=O)[C@@H]2CCCN2)[C@@H](O)[C@H]1O
inhibition zone (IZ) (Staphylococcus aureus [1]): 0 mm2 | inhibition zone (IZ) (Enterococcus faecalis [2]): 0 mm2 | inhibition zone (IZ) (Escherichia coli [3]): 0 mm2

CC(C)C[C@H](NC(=O)[C@H](C)N)C(=O)NS(=O)(=O)OC[C@H]1O[C@@H](n2cnc3c(N)ncnc32)[C@H](O)[C@@H]1O
inhibition zone (IZ) (Staphylococcus aureus [1]): 0 mm2 | inhibition zone (IZ) (Enterococcus faecalis [2]): 24.2 mm2 | inhibition zone (IZ) (Escherichia coli [3]): 0 mm2

Nc1ncnc2c1ncn2[C@@H]1O[C@H](COS(=O)(=O)NC(=O)[C@@H](N)CC(=O)O)[C@@H](O)[C@H]1O
inhibition zone (IZ) (Staphylococcus aureus [1]): 0 mm2 | inhibition zone (IZ) (Enterococcus faecalis [2]): 21.3 mm2 | inhibition zone (IZ) (Escherichia coli [3]): 26.8 mm2 | inhibition zone (IZ) (Escherichia coli [4]): 28.3 mm2

CSCC[C@H](NC(=O)[C@H](C)N)C(=O)NS(=O)(=O)OC[C@H]1O[C@@H](n2cnc3c(N)ncnc32)[C@H](O)[C@@H]1O
inhibition zone (IZ) (Staphylococcus aureus [1]): 0 mm2 | inhibition zone (IZ) (Enterococcus faecalis [2]): 0 mm2 | inhibition zone (IZ) (Escherichia coli [3]): 0 mm2

CSCC[C@H](N)C(=O)NS(=O)(=O)OC[C@H]1O[C@@H](n2cnc3c(N)ncnc32)[C@H](O)[C@@H]1O
inhibition zone (IZ) (Staphylococcus aureus [1]): 18.7 mm2 | inhibition zone (IZ) (Enterococcus faecalis [2]): 0 mm2 | inhibition zone (IZ) (Escherichia coli [3]): 26.8 mm2 | inhibition zone (IZ) (Escherichia coli [4]): 40.4 mm2

Nc1ncnc2c1ncn2[C@@H]1O[C@H](COS(=O)(=O)NC(=O)[C@@H](N)Cc2c[nH]c3ccccc23)[C@@H](O)[C@H]1O
inhibition zone (IZ) (Staphylococcus aureus [1]): 0 mm2 | inhibition zone (IZ) (Enterococcus faecalis [2]): 0 mm2 | inhibition zone (IZ) (Escherichia coli [3]): 0 mm2

CSCC[C@H](N)C(=O)N[C@@H](C)C(=O)NS(=O)(=O)OC[C@H]1O[C@@H](n2cnc3c(N)ncnc32)[C@H](O)[C@@H]1O
inhibition zone (IZ) (Staphylococcus aureus [1]): 59 mm2 | inhibition zone (IZ) (Enterococcus faecalis [2]): 76.1 mm2 | inhibition zone (IZ) (Escherichia coli [3]): 26.8 mm2 | inhibition zone (IZ) (Escherichia coli [4]): 0 mm2

CSCC[C@H](N)C(=O)N[C@@H](CC(C)C)C(=O)NS(=O)(=O)OC[C@H]1O[C@@H](n2cnc3c(N)ncnc32)[C@H](O)[C@@H]1O
inhibition zone (IZ) (Staphylococcus aureus [1]): 0 mm2 | inhibition zone (IZ) (Enterococcus faecalis [2]): 33.3 mm2 | inhibition zone (IZ) (Escherichia coli [3]): 0 mm2

CC(C)C[C@H](NC(=O)[C@@H](N)CCCCN)C(=O)NS(=O)(=O)OC[C@H]1O[C@@H](n2cnc3c(N)ncnc32)[C@H](O)[C@@H]1O
inhibition zone (IZ) (Staphylococcus aureus [1]): 0 mm2 | inhibition zone (IZ) (Enterococcus faecalis [2]): 0 mm2 | inhibition zone (IZ) (Escherichia coli [3]): 0 mm2

CSCC[C@H](NC(=O)[C@@H]1CCCN1)C(=O)NS(=O)(=O)OC[C@H]1O[C@@H](n2cnc3c(N)ncnc32)[C@H](O)[C@@H]1O
inhibition zone (IZ) (Staphylococcus aureus [1]): 0 mm2 | inhibition zone (IZ) (Enterococcus faecalis [2]): 0 mm2 | inhibition zone (IZ) (Escherichia coli [3]): 0 mm2

C[C@H](N)C(=O)N[C@@H](C)C(=O)NS(=O)(=O)OC[C@H]1O[C@@H](n2cnc3c(N)ncnc32)[C@H](O)[C@@H]1O
inhibition zone (IZ) (Staphylococcus aureus [1]): 0 mm2 | inhibition zone (IZ) (Enterococcus faecalis [2]): 56.9 mm2 | inhibition zone (IZ) (Escherichia coli [3]): 25.3 mm2 | inhibition zone (IZ) (Escherichia coli [4]): 0 mm2

CSCC[C@H](NC(=O)[C@@H](N)CCSC)C(=O)NS(=O)(=O)OC[C@H]1O[C@@H](n2cnc3c(N)ncnc32)[C@H](O)[C@@H]1O
inhibition zone (IZ) (Staphylococcus aureus [1]): 0 mm2 | inhibition zone (IZ) (Enterococcus faecalis [2]): 83.9 mm2 | inhibition zone (IZ) (Escherichia coli [3]): 0 mm2

Nc1ncnc2c1ncn2[C@@H]1O[C@H](COS(=O)(=O)NC(=O)[C@H](Cc2ccccc2)NC(=O)[C@@H](N)Cc2ccccc2)[C@@H](O)[C@H]1O
inhibition zone (IZ) (Staphylococcus aureus [1]): 0 mm2 | inhibition zone (IZ) (Enterococcus faecalis [2]): 26.8 mm2 | inhibition zone (IZ) (Escherichia coli [3]): 18.4 mm2 | inhibition zone (IZ) (Escherichia coli [4]): 19.6 mm2

NCCCC[C@H](N)C(=O)N[C@@H](Cc1c[nH]c2ccccc12)C(=O)NS(=O)(=O)OC[C@H]1O[C@@H](n2cnc3c(N)ncnc32)[C@H](O)[C@@H]1O
inhibition zone (IZ) (Staphylococcus aureus [1]): 0 mm2 | inhibition zone (IZ) (Enterococcus faecalis [2]): 0 mm2 | inhibition zone (IZ) (Escherichia coli [3]): 0 mm2

CC(C)C[C@H](NC(=O)[C@@H](N)CCC(=O)O)C(=O)NS(=O)(=O)OC[C@H]1O[C@@H](n2cnc3c(N)ncnc32)[C@H](O)[C@@H]1O
inhibition zone (IZ) (Staphylococcus aureus [1]): 0 mm2 | inhibition zone (IZ) (Enterococcus faecalis [2]): 0 mm2 | inhibition zone (IZ) (Escherichia coli [3]): 0 mm2

CSCC[C@H](N)C(=O)N[C@@H](CC(=O)O)C(=O)NS(=O)(=O)OC[C@H]1O[C@@H](n2cnc3c(N)ncnc32)[C@H](O)[C@@H]1O
inhibition zone (IZ) (Staphylococcus aureus [1]): 0 mm2 | inhibition zone (IZ) (Enterococcus faecalis [2]): 63.7 mm2 | inhibition zone (IZ) (Escherichia coli [3]): 12.6 mm2 | inhibition zone (IZ) (Escherichia coli [4]): 31.5 mm2

CC(C)C[C@H](NC(=O)[C@@H]1CCCN1)C(=O)NS(=O)(=O)OC[C@H]1O[C@@H](n2cnc3c(N)ncnc32)[C@H](O)[C@@H]1O
inhibition zone (IZ) (Staphylococcus aureus [1]): 0 mm2 | inhibition zone (IZ) (Enterococcus faecalis [2]): 0 mm2 | inhibition zone (IZ) (Escherichia coli [3]): 0 mm2

C[C@H](NC(=O)[C@@H]1CCCN1)C(=O)NS(=O)(=O)OC[C@H]1O[C@@H](n2cnc3c(N)ncnc32)[C@H](O)[C@@H]1O
inhibition zone (IZ) (Staphylococcus aureus [1]): 0 mm2 | inhibition zone (IZ) (Enterococcus faecalis [2]): 0 mm2 | inhibition zone (IZ) (Escherichia coli [3]): 18.4 mm2 | inhibition zone (IZ) (Escherichia coli [4]): 0 mm2

CSCC[C@H](N)C(=O)N[C@@H](CCCNC(=N)N)C(=O)N[C@H](C(=O)NCC(=O)N[C@@H](CC(N)=O)C(=O)N[C@@H](C)C(=O)N[C@@H](CC(=O)O)C(=O)NS(=O)(=O)OC[C@H]1O[C@@H](n2cnc3c(N)ncnc32)[C@H](O)[C@@H]1O)[C@@H](C)O (H-MRTGNA-{AspNHSO2(5'-O-Ado)})
inhibition zone (IZ) (Staphylococcus aureus [5]): 0 mm2 | inhibition zone (IZ) (Enterococcus faecalis [6]): 0 mm2 | inhibition zone (IZ) (Escherichia coli [7]): 46.7 mm2

C[C@H](N)C(=O)NS(=O)(=O)OC[C@H]1O[C@@H](n2cnc3c(N)ncnc32)[C@H](O)[C@@H]1O [ALASA]
inhibition zone (IZ) (Staphylococcus aureus [1]): 35 mm2 | inhibition zone (IZ) (Enterococcus faecalis [2]): 44.7 mm2 | inhibition zone (IZ) (Escherichia coli [3]): 46.3 mm2 | inhibition zone (IZ) (Escherichia coli [4]): 42.3 mm2

CC(C)C[C@H](N)C(=O)NS(=O)(=O)OC[C@H]1O[C@@H](n2cnc3c(N)ncnc32)[C@H](O)[C@@H]1O [LEUSA]
inhibition zone (IZ) (Staphylococcus aureus [1]): 0 mm2 | inhibition zone (IZ) (Enterococcus faecalis [2]): 26.9 mm2 | inhibition zone (IZ) (Escherichia coli [3]): 25.4 mm2 | inhibition zone (IZ) (Escherichia coli [4]): 66 mm2

C/C(=C\C(=O)OCCCCCCCCC(=O)O)C[C@@H]1OC[C@H](C[C@@H]2O[C@H]2[C@@H](C)[C@H](C)O)[C@@H](O)[C@H]1O [MUPIROCIN]
inhibition zone (IZ) (Staphylococcus aureus [1]): >490.93 mm2 | inhibition zone (IZ) (Enterococcus faecalis [2]): 89.4 mm2 | inhibition zone (IZ) (Escherichia coli [3]): 38.5 mm2 | inhibition zone (IZ) (Escherichia coli [4]): 52.7 mm2

Nc1ncnc2c1ncn2[C@@H]1O[C@H](COS(=O)(=O)NC(=O)[C@@H](N)Cc2ccccc2)[C@@H](O)[C@H]1O [PHESA]
inhibition zone (IZ) (Staphylococcus aureus [1]): 0 mm2 | inhibition zone (IZ) (Enterococcus faecalis [2]): 40.4 mm2 | inhibition zone (IZ) (Escherichia coli [3]): 38.5 mm2 | inhibition zone (IZ) (Escherichia coli [4]): 52.7 mm2
